We go through 7 compounds from ChEMBL document CHEMBL1142874, “Design and synthesis of anticonvulsants from a combined phthalimide-GABA-anilide and hydrazone pharmacophore” (Eur J Med Chem, 2007).

SMILES strings stand for the structures. The source made the active and inactive calls. No cut-off for these calls is given here.

The test system of the first data set is Mus musculus. The experiment in a line: Anticonvulsant activity against intraperitoneal picrotoxin-induced seizure in Albino CF1 mouse at 300 mg/kg, ip after 4 hrs. Set-up: dose 300 mg/kg.
Conditions: not given
The data set is classed as functional, organism-based. In outline:
(§1)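 Mice received the test compound by intraperitoneal injection at 30, 100 or 300 mg/kg. They were then challenged with intraperitoneal picrotoxin and scored for anticonvulsant protection 0.5 h or 4 h after dosing. The value recorded is the lowest dose that protected half or more of the mice. A dash means no activity up to 300 mg/kg.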
In the case of `COc1cc(/C=N\NC(=O)CCCN2C(=O)c3ccccc3C2=O)ccc1O`, the result was inactive.
Consider `C/C(=N/NC(=O)CCCN1C(=O)c2ccccc2C1=O)c1ccc([N+](=O)[O-])cc1`, for which the outcome was inactive.
Same read-out and setting: to `O=C(CCCN1C(=O)c2ccccc2C1=O)NN=C(c1ccccc1)c1ccccc1` belongs “inactive”.
In the case of `O=C(CCCN1C(=O)c2ccccc2C1=O)N/N=C\c1ccccc1O`, the outcome was inactive.
Same read-out and setting: the entry for `O=C(CCCN1C(=O)c2ccccc2C1=O)N/N=C\c1cccc([N+](=O)[O-])c1` is “inactive”; for `O=C(CCCN1C(=O)c2ccccc2C1=O)N/N=C\c1ccc([N+](=O)[O-])cc1` it is “inactive”.
With `O=C(CCCN1C(=O)c2ccccc2C1=O)Nc1ccccc1C(F)(F)F`, the result was inactive.

The subject of another data set is Mus musculus. As to the kind of experiment: Anticonvulsant activity against subcutaneous strychnine-induced seizure in Albino CF1 mouse at 300 mg/kg, ip after 0.5 hrs. Format: functional, organism-based. Set-up: dose 300 mg/kg.
Conditions: not given
In outline:
(§2)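 Test compounds given i.p. to mice at 0.01 mL/g, at 30, 100 or 300 mg/kg. The seizure challenge followed at 0.5 h and at 4 h after dosing. The value recorded is the lowest dose that protected half or more of the mice. Where no activity was seen, the maximum dose given was 300 mg/kg.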
With `COc1cc(/C=N\NC(=O)CCCN2C(=O)c3ccccc3C2=O)ccc1O`, the outcome was inactive.
Consider `O=C(CCCN1C(=O)c2ccccc2C1=O)NN=C(c1ccccc1)c1ccccc1`, for which the outcome was inactive.
On the same count and under the same terms, the entry for `O=C(CCCN1C(=O)c2ccccc2C1=O)N/N=C\c1ccccc1O` is “inactive”; for `O=C(CCCN1C(=O)c2ccccc2C1=O)N/N=C\c1cccc([N+](=O)[O-])c1` it is “inactive”.
Same read-out and setting: the entry for `O=C(CCCN1C(=O)c2ccccc2C1=O)N/N=C\c1ccc([N+](=O)[O-])cc1` is “inactive”; for `O=C(CCCN1C(=O)c2ccccc2C1=O)Nc1ccccc1C(F)(F)F` it is “Active”.

The next data set has as its system Mus musculus. The experiment in a line: Anticonvulsant activity in Albino CF1 mouse upto 300 mg/kg, ip in maximal electroshock seizure test. Format: functional, organism-based. Set-up: dose 300 mg/kg.
Conditions: not given
In outline:
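Mice dosed i.p. (0.01 mL/g) at 30, 100 and 300 mg/kg. Electroshock challenge run 30 min and 4 h after dosing.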
A general note: Protection in the maximal electroshock model is a classic sign of anticonvulsant action.
Take `COc1cc(/C=N\NC(=O)CCCN2C(=O)c3ccccc3C2=O)ccc1O`: the result was inactive.
On the same count and under the same terms, to `C/C(=N/NC(=O)CCCN1C(=O)c2ccccc2C1=O)c1ccc([N+](=O)[O-])cc1` belongs “inactive”; to `O=C(CCCN1C(=O)c2ccccc2C1=O)NN=C(c1ccccc1)c1ccccc1`, “inactive”.
The same measure, in the same setting: to `O=C(CCCN1C(=O)c2ccccc2C1=O)N/N=C\c1ccccc1O` belongs “inactive”; to `O=C(CCCN1C(=O)c2ccccc2C1=O)N/N=C\c1cccc([N+](=O)[O-])c1`, “inactive”; to `O=C(CCCN1C(=O)c2ccccc2C1=O)N/N=C\c1ccc([N+](=O)[O-])cc1`, “inactive”.
Still for that read-out and setting: to `O=C(CCCN1C(=O)c2ccccc2C1=O)Nc1ccccc1C(F)(F)F` belongs “inactive”.

The test system of the next data set is Mus musculus. As to the kind of experiment: Anticonvulsant activity against subcutaneous pentylenetetrazole-induced seizure in Albino CF1 mouse at 300 mg/kg, ip after 4 hrs. Set-up: dose 300 mg/kg.
Conditions: not given
The data set is classed as functional, organism-based. In outline: as §2
Take `COc1cc(/C=N\NC(=O)CCCN2C(=O)c3ccccc3C2=O)ccc1O`: the outcome was inactive.
The same measure, in the same setting: to `C/C(=N/NC(=O)CCCN1C(=O)c2ccccc2C1=O)c1ccc([N+](=O)[O-])cc1` belongs “inactive”; to `O=C(CCCN1C(=O)c2ccccc2C1=O)NN=C(c1ccccc1)c1ccccc1`, “inactive”.
As to `O=C(CCCN1C(=O)c2ccccc2C1=O)N/N=C\c1ccccc1O`, the outcome was inactive.
Same read-out and setting: the entry for `O=C(CCCN1C(=O)c2ccccc2C1=O)N/N=C\c1cccc([N+](=O)[O-])c1` is “inactive”; for `O=C(CCCN1C(=O)c2ccccc2C1=O)N/N=C\c1ccc([N+](=O)[O-])cc1` it is “inactive”.
Same read-out and setting: to `O=C(CCCN1C(=O)c2ccccc2C1=O)Nc1ccccc1C(F)(F)F` belongs “inactive”.

Another data set has as its system Mus musculus. The experiment in a line: Neurotoxicity in Albino CF1 mouse at 300 mg/kg, ip after 4 hrs by Rotarod test. Format: toxicity, organism-based. More on the design: dose 300 mg/kg, route intraperitoneal. Conditions: in vivo. The essentials:
(§3)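 Rotarod test in mice pre-trained to stay on the rod for two consecutive 90 s trials. Compounds given i.p. at 30, 100 or 300 mg/kg, with testing at 0.5 h and 4 h. Deficit was scored as failure to keep balance on the rod for 1 min in each of three trials. The value recorded is the lowest dose affecting half or more of the mice.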
In general terms: The rotarod test checks motor coordination on a turning rod.
On to `COc1cc(/C=N\NC(=O)CCCN2C(=O)c3ccccc3C2=O)ccc1O`, for which the Activity entry was “Not Active”.
Take `C/C(=N/NC(=O)CCCN1C(=O)c2ccccc2C1=O)c1ccc([N+](=O)[O-])cc1`: the Activity result was “Not Active”.
Still for that read-out and setting: the entry for `O=C(CCCN1C(=O)c2ccccc2C1=O)NN=C(c1ccccc1)c1ccccc1` is “Not Active”; for `O=C(CCCN1C(=O)c2ccccc2C1=O)N/N=C\c1ccccc1O` it is “Not Active”; for `O=C(CCCN1C(=O)c2ccccc2C1=O)N/N=C\c1cccc([N+](=O)[O-])c1` it is “Not Active”.
Take `O=C(CCCN1C(=O)c2ccccc2C1=O)N/N=C\c1ccc([N+](=O)[O-])cc1`: the Activity entry is “Not Active”.
Still for that read-out and setting: the entry for `O=C(CCCN1C(=O)c2ccccc2C1=O)Nc1ccccc1C(F)(F)F` is “Active”.

Another data set relates to Mus musculus. As to the kind of experiment: Anticonvulsant activity against intraperitoneal picrotoxin-induced seizure in Albino CF1 mouse at 300 mg/kg, ip after 0.5 hrs.
Conditions: not given
Format: functional, organism-based. Set-up: dose 300 mg/kg. In outline:
as §1
For the compound `COc1cc(/C=N\NC(=O)CCCN2C(=O)c3ccccc3C2=O)ccc1O`, the outcome was Active.
Still for that read-out and setting: to `C/C(=N/NC(=O)CCCN1C(=O)c2ccccc2C1=O)c1ccc([N+](=O)[O-])cc1` belongs “Active”; to `O=C(CCCN1C(=O)c2ccccc2C1=O)NN=C(c1ccccc1)c1ccccc1`, “Active”; to `O=C(CCCN1C(=O)c2ccccc2C1=O)N/N=C\c1ccccc1O`, “Active”.
The same measure, in the same setting: to `O=C(CCCN1C(=O)c2ccccc2C1=O)N/N=C\c1cccc([N+](=O)[O-])c1` belongs “Active”; to `O=C(CCCN1C(=O)c2ccccc2C1=O)N/N=C\c1ccc([N+](=O)[O-])cc1`, “inactive”.
The same measure, in the same setting: the entry for `O=C(CCCN1C(=O)c2ccccc2C1=O)Nc1ccccc1C(F)(F)F` is “Active”.

In a further data set the test system is Mus musculus. As to the kind of experiment: Anticonvulsant activity against subcutaneous pentylenetetrazole-induced seizure in Albino CF1 mouse at 300 mg/kg, ip after 0.5 hrs. The data set is classed as functional, organism-based. Set-up: dose 300 mg/kg.
Conditions: not given
The essentials: as §2
For `COc1cc(/C=N\NC(=O)CCCN2C(=O)c3ccccc3C2=O)ccc1O`, the outcome was inactive.
Same read-out and setting: the entry for `C/C(=N/NC(=O)CCCN1C(=O)c2ccccc2C1=O)c1ccc([N+](=O)[O-])cc1` is “inactive”.
As for `O=C(CCCN1C(=O)c2ccccc2C1=O)NN=C(c1ccccc1)c1ccccc1`, the outcome was inactive.
Same read-out and setting: the entry for `O=C(CCCN1C(=O)c2ccccc2C1=O)N/N=C\c1ccccc1O` is “inactive”; for `O=C(CCCN1C(=O)c2ccccc2C1=O)N/N=C\c1cccc([N+](=O)[O-])c1` it is “Active”.
The same measure, in the same setting: to `O=C(CCCN1C(=O)c2ccccc2C1=O)N/N=C\c1ccc([N+](=O)[O-])cc1` belongs “inactive”; to `O=C(CCCN1C(=O)c2ccccc2C1=O)Nc1ccccc1C(F)(F)F`, “inactive”.

Another data set has as its system Mus musculus. The experiment in a line: Anticonvulsant activity against subcutaneous strychnine-induced seizure in Albino CF1 mouse at 300 mg/kg, ip after 4 hrs. Format: functional, organism-based. More on the design: dose 300 mg/kg.
Conditions: not given
The essentials:
as §2
On to `COc1cc(/C=N\NC(=O)CCCN2C(=O)c3ccccc3C2=O)ccc1O`, for which the result was inactive.
Same read-out and setting: the entry for `C/C(=N/NC(=O)CCCN1C(=O)c2ccccc2C1=O)c1ccc([N+](=O)[O-])cc1` is “inactive”; for `O=C(CCCN1C(=O)c2ccccc2C1=O)NN=C(c1ccccc1)c1ccccc1` it is “inactive”.
Same read-out and setting: the entry for `O=C(CCCN1C(=O)c2ccccc2C1=O)N/N=C\c1ccccc1O` is “inactive”.
The same measure, in the same setting: to `O=C(CCCN1C(=O)c2ccccc2C1=O)N/N=C\c1cccc([N+](=O)[O-])c1` belongs “inactive”; to `O=C(CCCN1C(=O)c2ccccc2C1=O)N/N=C\c1ccc([N+](=O)[O-])cc1`, “inactive”.
In the case of `O=C(CCCN1C(=O)c2ccccc2C1=O)Nc1ccccc1C(F)(F)F`, the result was inactive.

In another data set the test system is Mus musculus. As to the kind of experiment: Neurotoxicity in Albino CF1 mouse at 300 mg/kg, ip after 0.5 hrs by Rotarod test. The data set is classed as toxicity, organism-based. More on the design: dose 300 mg/kg, route intraperitoneal. Conditions: in vivo. The essentials:
as §3
With `COc1cc(/C=N\NC(=O)CCCN2C(=O)c3ccccc3C2=O)ccc1O`, the Activity result is “Not Active”.
`C/C(=N/NC(=O)CCCN1C(=O)c2ccccc2C1=O)c1ccc([N+](=O)[O-])cc1`: the outcome was Active.
Same read-out and setting: to `O=C(CCCN1C(=O)c2ccccc2C1=O)NN=C(c1ccccc1)c1ccccc1` belongs “Not Active”.
The same measure, in the same setting: the entry for `O=C(CCCN1C(=O)c2ccccc2C1=O)N/N=C\c1ccccc1O` is “Not Active”; for `O=C(CCCN1C(=O)c2ccccc2C1=O)N/N=C\c1cccc([N+](=O)[O-])c1` it is “Not Active”; for `O=C(CCCN1C(=O)c2ccccc2C1=O)N/N=C\c1ccc([N+](=O)[O-])cc1` it is “Not Active”.
Still for that read-out and setting: to `O=C(CCCN1C(=O)c2ccccc2C1=O)Nc1ccccc1C(F)(F)F` belongs “Not Active”.

A further data set deals with Mus musculus. As to the kind of experiment: Anticonvulsant activity against subcutaneous strychnine-induced seizure in Albino CF1 mouse at 100 mg/kg, ip after 0.5 hrs.
Conditions: not given
Set-up: dose 100 mg/kg. The data set is classed as functional, organism-based. In outline:
as §2
As for `C/C(=N/NC(=O)CCCN1C(=O)c2ccccc2C1=O)c1ccc([N+](=O)[O-])cc1`, the result was Active.
